Assay results reported in ChEMBL document CHEMBL1155195 (J Med Chem, 2009).
The source made the active and inactive calls. The calls are words filed in the database; no cut-off is given here.

Assays:
U-937 [1] = assay: Cytotoxicity against human U937 cells after 72 hrs by sulforhodamine B assay; type: functional, cell-based; conditions: U-937, 72 h
[2] = Binding affinity to zinc assessed as formation of zinc-compound complex by EGTA fluorescence titration assay
U-937 [3] = assay: Induction of apoptosis in human U937 cells assessed as viable cells at 50 uM after 12 hrs by FITC-conjugated annexin V and propidium iodide staining-based flow cytometry; type: functional; conditions: U-937, 12 h, read-out: Activity
In short: (§1)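 U-937 cells incubated with compound at 50 μM or vehicle for 12 hours, then co-stained with propidium iodide and FITC-labeled Annexin V; Annexin V-positive/PI-negative cells scored as early apoptotic.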

U-937 [4] = assay: Induction of apoptosis in human U937 cells assessed as early apoptotic cells at 50 uM after 12 hrs by FITC-conjugated annexin V and propidium iodide staining-based flow cytometry; type: functional; in short: as §1
U-937 [5] = assay: Induction of apoptosis in human U937 cells assessed as late apoptotic cells at 50 uM after 12 hrs by FITC-conjugated annexin V and propidium iodide staining-based flow cytometry; type: functional; in short: as §1
U-937 [6] = assay: Induction of apoptosis in human U937 cells assessed as non-viable necrotic cells at 50 uM after 12 hrs by FITC-conjugated annexin V and propidium iodide staining-based flow cytometry; type: functional; in short: as §1
Caspase-3 (Homo sapiens) [7] = target: T1, Caspase-3 (Homo sapiens) (UniProt P42574); assay: Induction of procaspase 3 activation in human SK-MEL-5 cells at 25 uM after 1 hr by immunofluorescent staining-based confocal microscopy in presence of 25 uM caspase 3/7 inhibitor FAM-DEVD-fmk; type: cell-based
T1 sequence (whole entry): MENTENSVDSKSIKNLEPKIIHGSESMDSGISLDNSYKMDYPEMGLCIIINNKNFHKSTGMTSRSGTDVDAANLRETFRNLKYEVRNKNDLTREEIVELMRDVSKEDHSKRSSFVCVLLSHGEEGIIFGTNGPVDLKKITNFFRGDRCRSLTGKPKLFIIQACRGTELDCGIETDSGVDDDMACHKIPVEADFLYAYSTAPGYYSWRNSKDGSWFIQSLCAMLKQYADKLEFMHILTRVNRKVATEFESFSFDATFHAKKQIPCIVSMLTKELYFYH
In short: (§2)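 Live SK-MEL-5 cells treated with DMSO or compound (25 μM) together with FAM-DEVD-fmk (25 μM), a fluorescent irreversible active-site caspase-3/-7 label, for 1 hour; washed in phenol red-free medium, incubated 2 hours further, then imaged by multiphoton confocal microscopy.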

Caspase-3 (Homo sapiens) [8] = target: T1, Caspase-3 (Homo sapiens); assay: Induction of procaspase 3 activation in human SK-MEL-5 cells assessed as caspase 3 cytoplasmic colocalization at 25 uM after 1 hr by immunofluorescent staining-based confocal microscopy; type: cell-based
In short: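 SK-MEL-5 cells given DMSO or 25 μM compound for 1 hour, washed with phenol red-free medium, incubated 2 more hours, fixed, stained with rabbit anti-caspase-3 antibody (recognizes procaspase-3 and caspase-3) plus anti-rabbit Alexa Fluor 647 secondary, mounted and imaged by multiphoton confocal microscopy.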

Caspase-3 (Homo sapiens) [9] = target: T1, Caspase-3 (Homo sapiens); assay: Inhibition of 6xHis-tagged recombinant caspase 3 expressed in Escherichia coli BL21 (DE3) at 10 uM after 30 mins in absence of zinc ion
SK-MEL-5 = assay: Zinc chelating activity in human SK-MEL-5 cells assessed as appearance of punctate cytoplasmic staining pattern at 25 uM after 1 hr by immunofluorescent staining-based confocal microscopy; type: functional, cell-based
In short: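 Live SK-MEL-5 cells incubated 1 hour with 25 μM fluorescent derivative, washed with phenol red-free medium, incubated 2 further hours; DNA stained with SYBR green; imaged by multiphoton confocal microscopy for subcellular, punctate cytoplasmic fluorescence.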

Caspase-3 (Homo sapiens) [10] = target: T1, Caspase-3 (Homo sapiens); assay: Induction of procaspase 3 activation in human SK-MEL-5 cells assessed as caspase 3 cytoplasmic colocalization at 25 uM after 1 hr by immunofluorescent staining-based confocal microscopy in presence of 25 uM caspase 3/7 inhibitor FAM-DEVD-fmk; type: cell-based; in short: as §2
Caspase-3 (Homo sapiens) [11] = target: T1, Caspase-3 (Homo sapiens); assay: Activation of 6xHis-tagged recombinant caspase 3 expressed in Escherichia coli BL21 (DE3) at 50 uM after 30 mins in presence of zinc ion

SMILES	IC50 (U-937 [1]) [µM]	Kd [2] [µM]	also measured
C=CCc1cccc(/C=N/NC(=O)CN2CCN(Cc3ccc(F)cc3)CC2)c1O	2	0.048	viability at 50 µM (U-937 [3]): 62%; Activity (U-937 [4]): 30%; Activity (U-937 [5]): 8%; Activity (U-937 [6]): 0%
C=CCc1cccc(/C=N/NC(=O)CN2CCN(Cc3ccccc3)CC2)c1O [PAC-1]	4.8	0.052	Activity (Caspase-3 (Homo sapiens) [7]): Active; Activity (Caspase-3 (Homo sapiens) [8]): Active; viability at 50 µM (U-937 [3]): 58%; Activity (U-937 [4]): 31%; Activity (U-937 [5]): 11%; Activity (U-937 [6]): 0%
C=CCc1cccc(/C=N/NC(=O)CN2CCC(Cc3ccccc3)CC2)c1O	2.7	0.049	viability at 50 µM (U-937 [3]): 49%; Activity (U-937 [4]): 41%; Activity (U-937 [5]): 10%; Activity (U-937 [6]): 0%
C=CCc1cccc(/C=N/NC(=O)CN2CCN(Cc3cc(OC)ccc3OC)CC2)c1O	1	0.039	
COc1ccc(OC)c(CN2CCN(CC(=O)N/N=C/c3ccccc3O)CC2)c1	12	0.065	
CSc1ccccc1/C=N/NC(=O)CN1CCN(Cc2ccccc2)CC1	61	> 10	
C=CCc1cccc(/C=N/NC(=O)CN2CCN(Cc3cccc([N+](=O)[O-])c3)CC2)c1O	4.6	0.045	
C=CCc1cccc(/C=N/NC(=O)CC2CCN(Cc3ccccc3)CC2)c1O	2.8	0.044	inhibition (Caspase-3 (Homo sapiens) [9]): Active
Nc1ccccc1/C=N/NC(=O)CN1CCN(Cc2ccccc2)CC1	> 100	> 10	
C=CCc1cccc(CNNC(=O)CN2CCN(Cc3ccccc3)CC2)c1O	59	> 10	
O=C(CN1CCN(Cc2ccccc2)CC1)NCCc1ccccc1O	> 100	> 10	
COC(=O)c1ccccc1/C=N/NC(=O)CN1CCN(Cc2ccccc2)CC1	> 100	> 10	
C=CCc1cccc(/C=N/N(C)C(=O)CN2CCN(Cc3ccccc3)CC2)c1O	22	> 10	
O=C(CN1CCN(Cc2ccccc2)CC1)N/N=C/c1ccccc1C(=O)O	> 100	> 10	
O=C(CN1CCN(Cc2ccccc2)CC1)N/N=C/c1ccccc1	> 100	> 10	
C=CCc1cc(/C=N/NC(=O)CN2CCN(Cc3ccccc3)CC2)c(O)c(CC=C)c1	1.8	0.043	
O=C(CN1CCN(Cc2ccccc2)CC1)N/N=C/c1ccccc1SSc1ccccc1/C=N/NC(=O)CN1CCN(Cc2ccccc2)CC1	> 100	> 10	
C=CCc1cccc(/C=N/NC(=O)CN2CCN(Cc3ccncc3)CC2)c1O	21	0.08	
O=C(CN1CCN(Cc2ccccc2)CC1)N/N=C/c1ccccc1Cl	57	> 10	
O=C(CN1CCN(Cc2ccccc2)CC1)NCc1ccccc1O	> 100	> 10	
O=C(CN1CCN(Cc2ccccc2)CC1)N/N=C/c1ccccc1S	> 100	> 10	
C=CCc1cccc(/C=N/NC(=O)CN2CCN(Cc3ccc(OC)cc3)CC2)c1O	2.7	0.047	
C=CCc1cccc(/C=N/NC(=O)CN2CCN(Cc3ccccc3)CC2)c1OC	32	> 10	
C=CCc1cccc(/C=N/NC(=O)CN2CCN(Cc3cccnc3)CC2)c1O	14	0.062	
C=CCc1cccc(/C=N/NC(=O)CC2CCN(C(=O)OC(C)(C)C)CC2)c1O	6.5	0.048	inhibition (Caspase-3 (Homo sapiens) [9]): Active
C=CCc1cccc(/C=N/NC(=O)CN2CCN(Cc3cccc(Cn4cc(CNC(=O)Cc5c(C)c6cc(S(=O)(=O)O)c(N)cc6oc5=O)nn4)c3)CC2)c1O	14.8	0.061	Activity (SK-MEL-5): Active; Activity (Caspase-3 (Homo sapiens) [10]): Active; Activity (Caspase-3 (Homo sapiens) [8]): Active; Activity (Caspase-3 (Homo sapiens) [11]): 20%
